High-throughput results (PubChem)
DNA FID counter – counter-screen for HCV NS3 helicase inhibitors: DNA intercalator displacement | DNA fluorescent intercalator displacement, fluorescence | inhibition, % at 7.9 µM | 290,000 compounds, 0.17% hits; in the data active = inhibition above about 37%;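 note: 0% = vehicle and 100% = reference compound; higher means more ethidium bromide displaced from hairpin DNA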
HCV NS3 hel inh – HCV NS3 helicase inhibition; NS3 helicase DNA unwinding, Cy5 molecular beacon fluorescence; inhibition, % at 10.9 µM; 290,000 compounds, 0.56% hits;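 active = inhibition above the mean of all tested compounds plus 3 SD, set per campaign, cut at about 35% in these data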;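 note: 0% = DMSO wells and 100% = thioflavine S control wells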
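System: HCV NS3 helicase fragment; control set: DMSO and thioflavine S; technique: Cy5 fluorescence at 0 and 60 min, beacon hairpin quenching; reagent: beacon DNA duplex substrate plus ATP; replicates: singlicate; schedule: 1 h reaction at 25 °C, ATP-initiated; medium: MOPS buffer pH 6.5 with MgCl2, DTT, Tween20, BSA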
FGF22 binding – shifts melting point of recombinant human FGF22. recombinant FGF22 thermal shift, SYPRO orange fluorescence; percent of sucrose octasulfate shift, DMSO zero. activity (Tm shift, normalised), % at 9.99 µM. 340,000 compounds, 1.5% hits. AID 651658;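 active = mean Tm shift, scaled 0 neutral to 100 positive control, at about 1.3% or above, every replicate too, limit read from the data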
Target sequence (Q9HCT0 whole entry, looked up): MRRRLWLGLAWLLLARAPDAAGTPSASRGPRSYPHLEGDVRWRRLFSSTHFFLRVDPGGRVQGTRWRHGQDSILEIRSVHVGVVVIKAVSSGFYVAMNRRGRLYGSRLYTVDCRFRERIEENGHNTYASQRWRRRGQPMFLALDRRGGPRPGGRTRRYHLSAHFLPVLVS
ZTA DNA inh – blocks Epstein-Barr virus ZTA, an EBNA-1 counter-screen; P03206; ZTA-DNA binding, fluorescence polarization; inhibition, % at 11 µM; 320,000 compounds, 0.15% hits; AID 2234; in the data active = inhibition above about 33%
Target sequence (P03206 whole entry, looked up): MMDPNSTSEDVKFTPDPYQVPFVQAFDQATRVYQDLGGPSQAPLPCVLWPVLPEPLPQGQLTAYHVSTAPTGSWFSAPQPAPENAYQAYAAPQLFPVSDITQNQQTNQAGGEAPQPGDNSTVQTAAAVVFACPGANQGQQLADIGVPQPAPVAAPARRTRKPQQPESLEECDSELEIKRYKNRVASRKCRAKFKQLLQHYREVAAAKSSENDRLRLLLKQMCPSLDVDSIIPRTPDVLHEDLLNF
GRIN3A LBD mod – modulates the human NR3A ligand-binding domain; NR3A LBD differential scanning fluorimetry, Tm shift; 0% = protein alone, 100% = glycine-bound protein; Tm shift relative to glycine control, % at 25 µM; 340,000 compounds, 2.5% hits; AID 1259313;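 active = melting temperature shift of at least 10% of the positive control shift, at one fixed dose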
EBNA-1 inhibitor – blocks EBNA-1 binding to DNA | EBNA-1 DNA binding, fluorescence polarization | inhibition, % at 14.8 µM | 300,000 compounds, 0.34% hits; in the data active = inhibition above about 28%
Starred values were filed as active, the others as inactive; / = not tested or not shown; ! = a repeat was not active. A selection: hits, their analogues and other compounds. The true share with any hit is near 3.6%.

SMILES	DNA FID counter	HCV NS3 hel inh	FGF22 binding	ZTA DNA inh	GRIN3A LBD mod	EBNA-1 inhibitor
COc1cccc(N2CCN(Cc3cccc(Cl)c3)CC2)c1	0	-10	0	4	13*	13
CCN(CC)c1ccc(N=Cc2c(O)n(-c3ccccc3C)c(=O)[nH]c2=O)cc1	-14	34	/	32	-4	-7
CC=Cc1ccc2n(c1=O)C[C@@H]1[C@@H](CO)[C@H](C(=O)OC)[C@H]2N1CC1CCOCC1 (mixture of isomers)	/	/	0	/	/	/
OC(c1ccccc1)(c1ccc(Cl)cc1)C1CN2CCC1CC2 (centres undefined)	14	-38	0	4	0	4
O=C(NN=Cc1ccc(N(CCCl)CCCl)cc1)C(=O)c1c[nH]c2ccccc12	/	/	0	/	8	/
CCOC(=O)c1c(/N=C/c2c(O)n(-c3cccc(C)c3)c(=O)[nH]c2=O)sc2c1CCCC2	-9	4	/	-10	24*	-6
Cc1nn(Cc2ccccc2)c(C)c1C(=O)OCC(=O)Nc1cc(S(C)(=O)=O)ccc1Cl	-4	0	43*	-3	-1	-19
COC(=O)[C@@H]1[C@@H](CO)[C@@H]2Cn3c(ccc(-c4ccccc4F)c3=O)[C@H]1N2C(=O)C1CC1	/	/	0	/	/	/
CCCCCCC[n+]1ccc(-c2cc[n+](CCCCCCC)cc2)cc1	55*	-43	-1	6	2	-5
CCc1ccc(N2C(=O)NC(=O)/C(=C/c3cccn3CCOc3ccc(C(C)CC)cc3)C2=O)cc1 (centres undefined)	-4	12	43*	-19	1	7
COc1ccc(C2SCC(=O)Nc3c2c(C)nn3-c2ccccc2)cc1 (centres undefined)	-12	1	/	4	11*	-3
Cc1ccc(-n2c(O)c(C=Nc3ccc(S(N)(=O)=O)cc3)c(=O)[nH]c2=O)cc1	-6	-2	43*	10	1	7
O=C1CNC[C@@H]2[C@@H](c3ccc(Br)cc3)[C@H](CO)N12	/	/	0	/	/	/
O=C(Cc1ccccc1)N1C[C@H]2[C@@H](c3ccccc31)[C@@H](CO)N2Cc1ccccc1	/	/	1	/	/	/
Cn1cccc1/C=C1\C(=O)NC(=O)N(Cc2ccccc2Cl)C1=O	-33	23	44*	/	0	/
CC[n+]1c(/C=C/N(C)c2ccccc2)sc2ccc(Cl)cc21	-3	-3	/	7	-3	-4
COc1ccc(N2C(=O)C(=O)N(c3ccc(OC)cc3)P2(=O)N(CCCl)CCCl)cc1	/	/	43*	/	0	/
O=C(COC(=O)c1ccc(O)cc1)Nc1ccc(Cl)cc1C(=O)c1ccccc1	-10	-3	0	0	18*	-2
NC(Cc1cc(O)c(O)cc1O)C(=O)O (centres undefined)	/	/	/	49*	/	90*
CCOC(=O)C(O)(c1ccc(NC(=O)Oc2ccccc2)cc1)C(F)(F)F (centres undefined)	-1	0	0	-8	16*	7
CN(C)C(=O)Oc1ccc(-c2cn3cc(Cl)ccc3n2)cc1	-23	0	0	-2	13*	-4
COc1cc(/C=C2/C(=O)NC(=O)N(c3ccccc3)C2=O)ccc1O	-11	9	0	20	-14	-6
CN(C)c1ccc(/C=C/C=C/c2sc3ccccc3[n+]2C)cc1	8	30	0	45*	-3	32*
CCN1[C@@H]2c3ccc(-c4ccc(OC)cc4)c(=O)n3C[C@H]1[C@H](CO)[C@H]2C(=O)OC	/	/	0	/	/	/
CCOC(=O)c1ccc2[nH]c(-c3ccc(S(=O)(=O)F)cc3)cc(=O)c2c1	-6	1	0	21	24*	10
SMILES	DNA FID counter	HCV NS3 hel inh	FGF22 binding	ZTA DNA inh	GRIN3A LBD mod	EBNA-1 inhibitor
CSc1ncc(CN2CCCC(C(=O)c3sccc3C)C2)cn1 (centres undefined)	-8	6	0	-4	0	3
COC(=O)[C@H]1[C@H](CO)[C@H]2Cn3c(cccc3=O)[C@@H]1N2C(=O)C1CC1	/	/	0	/	/	/
CCN(CC)c1ccc(/C=C2\C(=O)NC(=O)N(CC3CCCO3)C2=O)cc1 (centres undefined)	-16	8	43*	16	3	16
Cc1ccc2nsnc2c1-n1c(C)nc2ccccc2c1=O	0	1	/	-9	17*	-7
COc1cc2c(C(=O)N3CCN(C)CC3)c(C)n(C)c2cc1Br	16	-8	/	1	0	-3
Cc1nn(Cc2ccccc2)c(C)c1C(=O)OCC(=O)Nc1cccc(S(N)(=O)=O)c1	-7	1	0	9	-1	10
O=C(Cc1cccnc1)N1CCCCN2[C@H](CO)[C@@H](c3ccc(C#CC4CC4)cc3)[C@@H]2C1	/	/	0	/	/	/
COc1cccc(C(=O)C2CCCN(Cc3cccc(C)n3)C2)c1 (centres undefined)	3	15	44*	-16	2	0
O=C(NN=Cc1ccc(N(CCCl)CCCl)cc1)c1cc(=O)[nH]c(=O)[nH]1	/	/	44*	/	8	/
COc1ccc(-c2ccc([C@@H]3[C@H]4CN(C(=O)Cc5ccccc5)CCCCN4[C@H]3CO)cc2)cc1	/	/	0	/	/	/
COC(=O)[C@@H]1[C@@H](CO)[C@@H]2Cn3c(ccc(-c4ccncc4)c3=O)[C@H]1N2S(=O)(=O)c1ccccc1C	/	/	0	/	/	/
Cc1ccc(-n2c(C)nc3ccccc3c2=O)cc1C	-4	-6	0	8	0	6
CN(C)c1ccc(/C=C2/C(=O)NC(=O)N(Cc3ccco3)C2=O)cc1	-18	25	0	11	2	0
O=C(Cc1ccncc1)N1CCCCN2[C@H](C1)[C@H](c1ccc(C#Cc3ccccc3F)cc1)[C@@H]2CO	/	/	0	/	/	/
CCCCc1nc(N2CCNCC2)c(C#N)c2c1CSC(C)(C)C2	-1	-26	/	3	-2	1
CC(C)n1c(=O)c(C=Nc2ccc(Cl)cc2)c(O)n(Cc2ccco2)c1=O	-31	47*	0	-11	/	-1
Cc1ccc2c(c1)C1CN(C)CCC1N2C(=O)Nc1cccc(Cl)c1 (centres undefined)	16	-17	/	-2	17*	-9
O=C(Cc1ccncc1)N1CCCCN2[C@H](CO)[C@@H](c3ccc(C#CC4(O)CCCC4)cc3)[C@@H]2C1	/	/	0	/	/	/
C[C@@H]1CN([C@H](C)CO)C(=O)CCCn2nncc2CO[C@H]1CN(C)C(=O)Oc1ccc2ccccc2c1	/	/	43*!	/	/	/
